The target of assay [1] is Adenosine receptors; A2b & A3 (Homo sapiens) (UniProt P29275+P0DMS8). The assay is described as follows: Ratio of binding affinity of human A2B receptor to that of human A3 receptor. It is filed as protein assay. The method in brief: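 Ki ratio, n=3-6, 6–8 concentrations. A2B in HEK-293 membranes (20 μg): 40 nM [3H]DPCPX, 50 mM Tris HCl, 10 mM MgCl2, 1 mM EDTA, 0.1 mM benzamidine pH 7.4, 2 IU/mL adenosine deaminase, 60 min at 25 °C, nonspecific with 100 μM NECA. A3 in CHO membranes (50 μg): 1 nM [3H]MRE3008-F20, 120 min at 4 °C.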

The target of assay [2] is T1, Adenosine receptor A2b (Homo sapiens, UniProt P29275).
T1 sequence (P29275 whole entry): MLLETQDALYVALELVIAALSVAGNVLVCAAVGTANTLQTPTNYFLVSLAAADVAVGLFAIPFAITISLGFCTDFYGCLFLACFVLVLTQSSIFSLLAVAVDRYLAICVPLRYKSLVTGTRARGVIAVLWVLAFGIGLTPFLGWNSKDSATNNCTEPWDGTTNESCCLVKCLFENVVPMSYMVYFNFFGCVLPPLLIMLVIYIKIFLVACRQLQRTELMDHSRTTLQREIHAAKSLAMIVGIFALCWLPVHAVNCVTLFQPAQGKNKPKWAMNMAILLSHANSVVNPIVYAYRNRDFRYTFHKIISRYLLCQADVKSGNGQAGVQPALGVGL
The assay is described as follows: Displacement of [3H]DPCPX from Adenosine A2b receptor expressed in HEK-293 cells; range 23-40.

The target in assay [3] is T2, Adenosine receptor A1 (Homo sapiens, UniProt P30542).
T2 sequence (P30542 whole entry): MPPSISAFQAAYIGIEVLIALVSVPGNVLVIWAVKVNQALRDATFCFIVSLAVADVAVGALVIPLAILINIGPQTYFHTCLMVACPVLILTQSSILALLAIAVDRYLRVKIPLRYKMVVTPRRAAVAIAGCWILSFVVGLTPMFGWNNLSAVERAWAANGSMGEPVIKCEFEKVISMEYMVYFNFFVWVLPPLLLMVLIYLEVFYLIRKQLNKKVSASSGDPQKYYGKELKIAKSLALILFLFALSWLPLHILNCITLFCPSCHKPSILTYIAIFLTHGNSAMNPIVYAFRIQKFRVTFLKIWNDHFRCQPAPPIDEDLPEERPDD
The experiment in a line: Displacement of [3H]-DPCPX from human adenosine A1 receptor expressed in CHO cells; range 6.9-9.7. It counts as cell-based. In general terms: In a radioligand displacement assay an active substance lowers the binding of a labelled ligand.

The target in assay [4] is Adenosine receptors; A1 & A3 (Homo sapiens) (UniProt P30542+P0DMS8). The experiment in a line: Ratio of binding affinity of human A1 receptor to that of human A3 receptor. It is filed as protein assay. The method in brief: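 Ki ratio from displacement in CHO membranes, 6–8 concentrations, n=3-6, filtration counting. A1: 1 nM [3H]DPCPX, 50 μg protein, 120 min at 25 °C, nonspecific with 10 μM CHA. A3: 1 nM [3H]MRE3008-F20, 50 μg protein, Tris/10 mM MgCl2 pH 7.4, 120 min at 4 °C, nonspecific with 1 μM MRE3008-F20.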

Assay [5] has as its target T3, Adenosine receptor A3 (Homo sapiens, UniProt P0DMS8).
T3 sequence (P0DMS8 whole entry): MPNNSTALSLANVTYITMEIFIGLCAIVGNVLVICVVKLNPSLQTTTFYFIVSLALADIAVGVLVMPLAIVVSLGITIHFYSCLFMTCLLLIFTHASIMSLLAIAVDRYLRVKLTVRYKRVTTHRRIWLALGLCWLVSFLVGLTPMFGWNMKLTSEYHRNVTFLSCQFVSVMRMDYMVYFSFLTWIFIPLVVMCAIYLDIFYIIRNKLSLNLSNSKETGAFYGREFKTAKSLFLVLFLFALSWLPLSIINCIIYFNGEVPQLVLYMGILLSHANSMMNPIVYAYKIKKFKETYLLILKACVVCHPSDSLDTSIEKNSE
The experiment in a line: Inhibition of cAMP accumulation in CHO cells expressing human adenosine A3 receptor. It is filed as functional, cell-based. (In general: Changes in cAMP serve as a functional read-out for many G protein-coupled receptors.)

The target in assay [6] is T4, Adenosine receptor A3 (Homo sapiens) (UniProt P0DMS8).
T4 sequence (whole entry): T3 sequence (P0DMS8 whole entry)
The assay is described as follows: Percentage of blockade by 1 uM of the inhibition by 100 nM IB-MECA-inhibited cAMP accumulation in CHO cells expressing human adenosine A3 receptor. It counts as functional, cell-based. The method in brief: (§1)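 CHO cells stably expressing human A3 receptor; membranes in 50 mM Tris HCl, 10 mM MgCl2, 1 mM EDTA pH 7.4 with 5 μM GTP, 0.5 mM […] and 2.0 IU/mL adenosine deaminase. Preincubated 10 min at 37 °C, then IB-MECA (100 nM) and/or antagonist with 1 mM ATP and 10 μM forskolin for 10 min. Boiled 2 min. cAMP read by [3H]cAMP competition with adrenal binding protein.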

Assay [7] has as its target T5, Adenosine receptor A2a (Homo sapiens, UniProt P29274). The experiment in a line: Displacement of [3H]-SCH- 58261 from human adenosine A2A receptor expressed in CHO cells; range 8.7-10.5. It counts as cell-based.
The target of assay [8] is T4, Adenosine receptor A3 (Homo sapiens). The experiment in a line: Percent reversal of 100 nM IB-MECA-inhibited cAMP accumulation in CHO cells expressing human adenosine A3 receptor at 1 uM; range 63-110. It counts as functional, cell-based. The method in brief: as §1
Assay [9] concerns the target T2, Adenosine receptor A1. The experiment in a line: Displacement of [3H]DPCPX from human adenosine A1 receptor expressed in CHO cells; range 632-1003. It is filed as cell-based.
The target of assay [10] is T3, Adenosine receptor A3. The assay is described as follows: Inhibition of cAMP accumulation in CHO cells expressing human adenosine A3 receptor; range 5.1-8.9. It counts as functional, cell-based. In a few lines:
as §1

Assay [11] addresses T3, Adenosine receptor A3. The assay is described as follows: Displacement of [3H]MRE3008-F20 from human adenosine A3 receptor expressed in CHO cells; range 0.63-1.00. It is filed as cell-based.
The target of assay [12] is T5, Adenosine receptor A2a. The assay is described as follows: Displacement of [3H]-SCH- 58261 from human adenosine A2A receptor expressed in CHO cells; range 461-645. It is filed as cell-based.
Assay [13] deals with T1, Adenosine receptor A2b. The experiment in a line: Displacement of [3H]DPCPX from Adenosine A2b receptor expressed in […]; range 1531-1920. It counts as cell-based.
In assay [14] the target is T2, Adenosine receptor A1. The experiment in a line: Displacement of [3H]DPCPX from human adenosine A1 receptor expressed in CHO cells; range 254-356. It counts as cell-based.
For assay [15], the target named is T3, Adenosine receptor A3. The assay is described as follows: biochemical.
Assay [16] has as its target T4, Adenosine receptor A3 (Homo sapiens). Conditions: CHO, 1 uM.
Assay [17] concerns the target T1, Adenosine receptor A2b. The assay is described as follows: Displacement of [3H]-DPCPX from Adenosine A2b receptor expressed in […]; range 52-65. It counts as cell-based.
Assay [18] addresses T5, Adenosine receptor A2a. The assay is described as follows: Displacement of [3H]-SCH- 58261 from human adenosine A2A receptor expressed in CHO cells; range 850-1230. It counts as cell-based.
Assay [19] addresses T3, Adenosine receptor A3. The experiment in a line: Displacement of [3H]MRE3008-F20 from human adenosine A3 receptor expressed in CHO cells; range 247-317. It is filed as cell-based.
For assay [20], the target named is T1, Adenosine receptor A2b. The assay is described as follows: Displacement of [3H]DPCPX from Adenosine A2b receptor expressed in […]; range 3.9-6.7. It counts as cell-based.
Assay [21] concerns the target T5, Adenosine receptor A2a. The assay is described as follows: biochemical.
For assay [22], the target named is T3, Adenosine receptor A3. The assay is described as follows: biochemical. This is another data set of the same source.
For assay [23], the target named is T5, Adenosine receptor A2a. The assay is described as follows: Displacement of [3H]-SCH- 58261 from human adenosine A2A receptor expressed in CHO cells; range 267-453. It counts as cell-based.
Assay [24] concerns the target T2, Adenosine receptor A1. The assay is described as follows: Displacement of [3H]DPCPX from human adenosine A1 receptor expressed in CHO cells; range 170-358. It is filed as cell-based.
Assay [25] has as its target T1, Adenosine receptor A2b. The assay is described as follows: Displacement of [3H]DPCPX from Adenosine A2b receptor expressed in HEK-293 cells; range 934-1327.

T5 sequence (P29274 whole entry): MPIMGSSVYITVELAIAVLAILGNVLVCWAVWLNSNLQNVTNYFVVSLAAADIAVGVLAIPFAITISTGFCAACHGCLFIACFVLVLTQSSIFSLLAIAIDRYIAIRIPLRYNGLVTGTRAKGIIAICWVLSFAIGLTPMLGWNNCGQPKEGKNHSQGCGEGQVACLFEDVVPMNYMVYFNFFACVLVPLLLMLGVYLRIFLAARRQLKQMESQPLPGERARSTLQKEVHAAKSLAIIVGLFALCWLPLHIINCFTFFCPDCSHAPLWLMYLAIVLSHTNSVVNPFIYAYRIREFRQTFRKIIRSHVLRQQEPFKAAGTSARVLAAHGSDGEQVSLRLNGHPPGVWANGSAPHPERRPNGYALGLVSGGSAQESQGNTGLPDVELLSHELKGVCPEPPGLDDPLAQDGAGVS

In general, Ki refers to a measure of affinity in units of concentration, obtained from inhibition or displacement. The low end stands for a stronger hold on the target, the high end for a looser hold on the target. By IC50 is commonly meant the concentration that inhibits the measured activity by half. A higher IC50 goes with weaker potency in that assay. The term inhibition denotes how much of the control response was suppressed. Turning to `O=C(Nc1cccc(Cl)c1)Nc1nc2ccc(Cl)cc2c2nc(-c3ccco3)nn12`, the Ratio in assay [1] turned out to be 157; in assay [4], 54. Also, the inhibitory constant (Ki) is 0.03 µM in [2], 0.0081 µM in [3] and 0.0095 µM in assay [7]. The compound further came in with an IC50 in assay [5] of 0.0024 µM. In assay [6], the inhibition was determined as 95%.

With `COc1ccc(NC(=O)Nc2nc3nn(C(C)(C)C)cc3c3nc(-c4ccco4)nn23)cc1`, the Ratio is 2140 in assay [1] and 995 in [4]. The inhibition in assay [8] was found to be 84%. The Ki was 0.796 µM in assay [9], 0.0008 µM in [11], 0.545 µM in assay [12] and 1.72 µM in assay [13]. Further, in [10], half-maximal inhibition (IC50) required 0.0068 µM.

As to `COc1ccc(NC(=O)Nc2nc3nn(CC=C(C)C)cc3c3nc(-c4ccco4)nn23)cc1`, the values for the Ratio in [1] and in [4] were 1.45 and 7.5, respectively. Also, the inhibition constant (Ki) was determined as 0.3 µM in assay [14], 0.04 µM in assay [15], 0.058 µM in assay [17] and 1.02 µM in assay [18]. Also, in [16], the inhibition is 42%.

Consider `Nc1nc2nn(CCc3ccccc3)cc2c2nc(-c3ccco3)nn12`, for which the values for the inhibition constant Ki in [19], in [20] and in assay [21] were 0.28 µM, 0.0051 µM and 0.00034 µM, respectively. Moreover, the Ratio in assay [1] stood at 0.0017; in assay [4], 0.003. The compound also came in with an inhibition in assay [6] of 28%.

For the compound `Nc1nc2nn(CCc3cc(Br)c(Br)cc3Br)cc2c2nc(-c3ccco3)nn12`, the values for the Ratio in [1] and in assay [4] were 0.25 and 0.06, respectively. In addition, the Ki in assay [22] is 4.48 µM; in assay [23], 0.348 µM; in assay [24], 0.247 µM; in [25], 1.11 µM. The inhibition in assay [6] worked out at 3%.
